# Reference: ChEMBL document CHEMBL4689842, “EUbOPEN Chemogenomics Library wave 1” (2021)
# System: U2OS
# Experiment: Multiplex assay against U2OS
# Type: toxicity, cell-based
# Conditions: human
# In short: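 Cells were classed with CellPathfinder machine-learning gating, first as Hoechst high-intensity objects or normal cells, then (normal cells) as healthy, pyknosed or fragmented nuclei, and finally (pyknosed cells) as mitotic or apoptotic. Staining of live cells at seeding used Hoechst33342, BioTracker Green Microtubule Cytoskeleton Dye, MitoTracker Red and Annexin V Alexa Fluor 680, with imaging on a CQ1 microscope at 37°C and 5% CO2 after compound addition. Tubulin, mitochondrial-mass and membrane-permeability phenotypes are per cents of healthy-nucleus cells.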
# [1] = 12 h, 1 µM, compound concentration 1 uM, replicate 1
# [2] = 12 h, 1 µM, compound concentration 1 uM, replicate 2
# [3] = 12 h, 10 µM, compound concentration 10 uM, replicate 1
# [4] = 12 h, 10 µM, compound concentration 10 uM, replicate 2
# [5] = 24 h, 1 µM, compound concentration 1 uM, replicate 1
# [6] = 24 h, 1 µM, compound concentration 1 uM, replicate 2
# [7] = 24 h, 10 µM, compound concentration 10 uM, replicate 1
# [8] = 24 h, 10 µM, compound concentration 10 uM, replicate 2
# [9] = 48 h, 1 µM, compound concentration 1 uM, replicate 1
# [10] = 48 h, 1 µM, compound concentration 1 uM, replicate 2
# [11] = 48 h, 10 µM, compound concentration 10 uM, replicate 1
# [12] = 48 h, 10 µM, compound concentration 10 uM, replicate 2
smiles,measurement,setting,value
COc1ccccc1CN[C@H]1C2CCN(CC2)[C@H]1C(c1ccccc1)c1ccccc1 [CP-96345],Population Apoptotic (%),[1],22%
same,Population Fragmented Nuclei (%),[1],14%
same,Population Healthy Nuclei (%),[1],71%
same,Population Hoechst High Intensity Objects (%),[1],11%
same,Population Membrane Permeable-Phenotype (%),[1],8%
same,Population Mitochondria Different-Phenotype (%),[1],20%
same,Population Mitotic Cells (%),[1],77%
same,Population Normal (%),[1],88%
same,Population Pyknosed Nuclei (%),[1],14%
same,Population Tubulin-Different-Phenotype (%),[1],16%
same,Total Cell Count,[1],136
same,Population Apoptotic (%),[2],66%
same,Population Fragmented Nuclei (%),[2],4%
same,Population Healthy Nuclei (%),[2],92%
same,Population Hoechst High Intensity Objects (%),[2],0%
same,Population Membrane Permeable-Phenotype (%),[2],4%
same,Population Mitochondria Different-Phenotype (%),[2],7%
same,Population Mitotic Cells (%),[2],33%
same,Population Normal (%),[2],100%
same,Population Pyknosed Nuclei (%),[2],3%
same,Population Tubulin-Different-Phenotype (%),[2],8%
same,Total Cell Count,[2],90
same,Population Apoptotic (%),[3],51%
same,Population Fragmented Nuclei (%),[3],10%
same,Population Healthy Nuclei (%),[3],65%
same,Population Hoechst High Intensity Objects (%),[3],6%
same,Population Membrane Permeable-Phenotype (%),[3],7%
same,Population Mitochondria Different-Phenotype (%),[3],87%
same,Population Mitotic Cells (%),[3],48%
same,Population Normal (%),[3],93%
same,Population Pyknosed Nuclei (%),[3],24%
same,Population Tubulin-Different-Phenotype (%),[3],84%
same,Total Cell Count,[3],127
same,Population Apoptotic (%),[4],50%
same,Population Fragmented Nuclei (%),[4],2%
same,Population Healthy Nuclei (%),[4],86%
same,Population Hoechst High Intensity Objects (%),[4],3%
same,Population Membrane Permeable-Phenotype (%),[4],1%
same,Population Mitochondria Different-Phenotype (%),[4],45%
same,Population Mitotic Cells (%),[4],50%
same,Population Normal (%),[4],96%
same,Population Pyknosed Nuclei (%),[4],10%
same,Population Tubulin-Different-Phenotype (%),[4],26%
same,Total Cell Count,[4],77
same,Population Apoptotic (%),[5],45%
same,Population Fragmented Nuclei (%),[5],12%
same,Population Healthy Nuclei (%),[5],79%
same,Population Hoechst High Intensity Objects (%),[5],7%
same,Population Membrane Permeable-Phenotype (%),[5],6%
same,Population Mitochondria Different-Phenotype (%),[5],13%
same,Population Mitotic Cells (%),[5],54%
same,Population Normal (%),[5],92%
same,Population Pyknosed Nuclei (%),[5],7%
same,Population Tubulin-Different-Phenotype (%),[5],7%
same,Total Cell Count,[5],154
same,Population Apoptotic (%),[6],54%
same,Population Fragmented Nuclei (%),[6],4%
same,Population Healthy Nuclei (%),[6],85%
same,Population Hoechst High Intensity Objects (%),[6],2%
same,Population Membrane Permeable-Phenotype (%),[6],1%
same,Population Mitochondria Different-Phenotype (%),[6],4%
same,Population Mitotic Cells (%),[6],45%
same,Population Normal (%),[6],97%
same,Population Pyknosed Nuclei (%),[6],9%
same,Population Tubulin-Different-Phenotype (%),[6],17%
same,Total Cell Count,[6],114
same,Population Apoptotic (%),[7],75%
same,Population Fragmented Nuclei (%),[7],18%
same,Population Healthy Nuclei (%),[7],59%
same,Population Hoechst High Intensity Objects (%),[7],8%
same,Population Membrane Permeable-Phenotype (%),[7],6%
same,Population Mitochondria Different-Phenotype (%),[7],90%
same,Population Mitotic Cells (%),[7],25%
same,Population Normal (%),[7],91%
same,Population Pyknosed Nuclei (%),[7],22%
same,Population Tubulin-Different-Phenotype (%),[7],69%
same,Total Cell Count,[7],157
same,Population Apoptotic (%),[8],40%
same,Population Fragmented Nuclei (%),[8],2%
same,Population Healthy Nuclei (%),[8],81%
same,Population Hoechst High Intensity Objects (%),[8],1%
same,Population Membrane Permeable-Phenotype (%),[8],2%
same,Population Mitochondria Different-Phenotype (%),[8],31%
same,Population Mitotic Cells (%),[8],60%
same,Population Normal (%),[8],98%
same,Population Pyknosed Nuclei (%),[8],16%
same,Population Tubulin-Different-Phenotype (%),[8],14%
same,Total Cell Count,[8],92
same,Population Apoptotic (%),[9],80%
same,Population Fragmented Nuclei (%),[9],7%
same,Population Healthy Nuclei (%),[9],85%
same,Population Hoechst High Intensity Objects (%),[9],3%
same,Population Membrane Permeable-Phenotype (%),[9],2%
same,Population Mitochondria Different-Phenotype (%),[9],9%
same,Population Mitotic Cells (%),[9],20%
same,Population Normal (%),[9],96%
same,Population Pyknosed Nuclei (%),[9],6%
same,Population Tubulin-Different-Phenotype (%),[9],5%
same,Total Cell Count,[9],227
same,Population Apoptotic (%),[10],62%
same,Population Fragmented Nuclei (%),[10],5%
same,Population Healthy Nuclei (%),[10],89%
same,Population Hoechst High Intensity Objects (%),[10],0%
same,Population Membrane Permeable-Phenotype (%),[10],4%
same,Population Mitochondria Different-Phenotype (%),[10],12%
same,Population Mitotic Cells (%),[10],37%
same,Population Normal (%),[10],99%
same,Population Pyknosed Nuclei (%),[10],4%
same,Population Tubulin-Different-Phenotype (%),[10],21%
same,Total Cell Count,[10],164
same,Population Apoptotic (%),[11],74%
same,Population Fragmented Nuclei (%),[11],17%
same,Population Healthy Nuclei (%),[11],58%
same,Population Hoechst High Intensity Objects (%),[11],4%
same,Population Membrane Permeable-Phenotype (%),[11],11%
same,Population Mitochondria Different-Phenotype (%),[11],78%
same,Population Mitotic Cells (%),[11],25%
same,Population Normal (%),[11],95%
same,Population Pyknosed Nuclei (%),[11],23%
same,Population Tubulin-Different-Phenotype (%),[11],55%
same,Total Cell Count,[11],194
same,Population Apoptotic (%),[12],33%
same,Population Fragmented Nuclei (%),[12],9%
same,Population Healthy Nuclei (%),[12],80%
same,Population Hoechst High Intensity Objects (%),[12],1%
same,Population Membrane Permeable-Phenotype (%),[12],6%
same,Population Mitochondria Different-Phenotype (%),[12],14%
same,Population Mitotic Cells (%),[12],66%
same,Population Normal (%),[12],98%
same,Population Pyknosed Nuclei (%),[12],10%
same,Population Tubulin-Different-Phenotype (%),[12],13%
same,Total Cell Count,[12],146
